Assay results taken from ChEMBL document CHEMBL2021883, “Amino acid, dipeptide and pseudodipeptide conjugates of ring-substituted 8-aminoquinolines: synthesis and evaluation of anti-infective, β-haematin inhibition and cytotoxic activities” (Eur J Med Chem, 2012).
pIC50: −log10 of the molar value. ≈ marks a conversion by molar mass, not a printed value. Calls of active or inactive are those of the source. Unless noted, no cut-off for these calls is given here.

Assays:
Pseudomonas aeruginosa = test: Antimicrobial activity against Pseudomonas aeruginosa ATCC 27853 by CLSI method; type: functional, organism-based
In short: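 Antibacterial testing used CLSI/NCCLS broth dilution for aerobically growing bacteria, with 20 as the highest test concentration.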

Staphylococcus aureus [1] = test: Antimicrobial activity against Staphylococcus aureus ATCC 29213 by CLSI method; type: functional, organism-based
[2] = Inhibition of beta-hematin formation; type: functional
Plasmodium falciparum [3] = test: Antimalarial activity against chloroquine-sensitive Plasmodium falciparum D6 assessed as plasmodial LDH activity; type: functional, organism-based
Escherichia coli = test: Antimicrobial activity against Escherichia coli ATCC 35218 by CLSI method; type: functional, organism-based
[4] = test system: Mycobacterium intracellulare; test: Antimicrobial activity against Mycobacterium intracellulare ATCC 23068 by Franzblau method; type: functional, organism-based
Plasmodium falciparum [5] = test: Antimalarial activity against chloroquine-resistant Plasmodium falciparum W2 assessed as plasmodial LDH activity; type: functional, organism-based
Staphylococcus aureus [6] = test: Antimicrobial activity against methicillin-resistant Staphylococcus aureus ATCC 43300 by CLSI method; type: functional, organism-based
Leishmania donovani = test: Antileishmanial activity against Leishmania donovani promastigote by Alamar Blue assay; type: functional, organism-based
Vero = test: Cytotoxicity against african green monkey Vero cells upto 23.8 […] by neutral dye assay; type: cell-based, Chlorocebus sabaeus
In short: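 Vero monkey kidney cells were exposed to compound up to a highest concentration of 23.8, with viability read by neutral red uptake.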

Candida albicans [7] = test: Fungicidal activity against Candida albicans at 20 ug/ml; type: functional, organism-based
In short: (§1)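 Broth dilution antifungal testing followed the NCCLS reference method for yeasts, with 20 as the highest test concentration. MIC was the lowest concentration with no detectable growth. MFC was the lowest concentration killing the organism.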

Candida albicans [8] = test: Antifungal activity against Candida albicans at 20 ug/ml; type: functional, organism-based; in short: as §1
Aspergillus fumigatus = test: Antifungal activity against Aspergillus fumigatus; type: functional, organism-based
In short: (§2)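 Yeasts and A. fumigatus were tested by broth microdilution following the NCCLS antifungal standards. The highest test concentration was 20.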

Cryptococcus neoformans = test: Antifungal activity against Cryptococcus neoformans; type: functional, organism-based; in short: as §2
[9] = Selectivity index, ratio of IC50 for african green monkey Vero cells to IC50 for chloroquine-resistant Plasmodium falciparum W2; type: toxicity, cell-based; conditions: Vero cells versus Plasmodium falciparum W2, read-out: Ratio IC50
[10] = Leishmania donovani, read-out: IC50

SMILES	Activity (Pseudomonas aeruginosa)	Activity (Staphylococcus aureus [1])	pIC50 [2]	IC50 (Plasmodium falciparum [3])	Activity (Escherichia coli)	Activity [4]	IC50 (Plasmodium falciparum [5])	Activity (Staphylococcus aureus [6])	IC50 (Leishmania donovani)	IC90 (Leishmania donovani)	IC50 (Vero)	further results
COc1cc(NC(C)CCCNC(=O)CC[C@H](NC(=O)[C@@H](N)CCCN)C(=O)O)c2ncccc2c1 (some centres not stated)	inactive	inactive	< 3.00	Not Active	inactive	inactive	Not Active	inactive	Not Active	inactive	Non-toxic	
COc1cc(NC(C)CCCN)c2nc(C(C)(C)C)ccc2c1 (configuration not stated)			5.54									
O=C(O)c1cn(C2CC2)c2cc(N3CCNCC3)c(F)cc2c1=O [CIPROFLOXACIN]												MIC [4]: 0.63 µg/mL (≈ 1.9 µM)
COc1cc(NC(C)CCCNC(=O)CC[C@@H](NC(=O)[C@H](N)CCCNC(=N)N)C(=O)O)c2nc(C(C)(C)C)ccc2c1 (some centres not stated)	inactive	inactive	< 3.00	Not Active	inactive	inactive	Not Active	inactive	Not Active	inactive	Non-toxic	
COc1cc(NC(C)CCCNC(=O)CC[C@@H](NC(=O)[C@H](N)CCCCN)C(=O)O)c2ncccc2c1 (some centres not stated)	inactive	inactive	< 3.00	Not Active	inactive	inactive	Not Active	inactive			Non-toxic	IC90 (Leishmania donovani; Leishmania donovani): 36 µg/mL (≈ 69.7 µM); IC50 (Leishmania donovani; [10]): 20.1 µg/mL (≈ 38.9 µM)
COc1cc(NC(C)CCCNC(=O)CC[C@H](NC(=O)[C@@H](N)CCCCN)C(=O)O)c2ncccc2c1 (some centres not stated)	inactive	inactive		Not Active	inactive	inactive	Not Active	inactive	Not Active	inactive	Non-toxic	
COc1cc(NC(C)CCCNC(=O)C[C@@H](NC(=O)[C@H](N)CCCCN)C(=O)O)c2nc(C(C)(C)C)ccc2c1 (some centres not stated)	inactive	inactive	< 3.00	Not Active	inactive	inactive	Not Active	inactive	Not Active	inactive	Non-toxic	
COc1cc(NC(C)CCCNC(=O)[C@@H](CCCN)NC(=O)[C@H](N)CCCN)c2ncccc2c1 (some centres not stated)	inactive	inactive	3.38	Not Active	inactive	inactive		inactive		inactive	Non-toxic	Activity (Candida albicans [7]): inactive; Activity (Candida albicans [8]): inactive; Activity (Aspergillus fumigatus): inactive; IC50 (Cryptococcus neoformans): 3.5 µg/mL (≈ 7.18 µM); MFC (Cryptococcus neoformans): 5 µg/mL (≈ 10.3 µM); MIC (Cryptococcus neoformans): 5 µg/mL (≈ 10.3 µM); selectivity ratio [9]: > 5; IC50 (Plasmodium falciparum [5]; Plasmodium falciparum, W2, read-out: IC50): 4.76 µg/mL (≈ 9.76 µM); IC50 (Leishmania donovani; [10]): 40 µg/mL (≈ 82 µM)
COc1cc(NC(C)CCCNC(=O)CC[C@H](NC(=O)[C@@H](N)CCCCN)C(=O)O)c2nc(C(C)(C)C)ccc2c1 (some centres not stated)	inactive	inactive	< 3.00	Not Active	inactive	inactive	Not Active	inactive	Not Active	inactive	Non-toxic	Activity (Candida albicans [7]): inactive; Activity (Candida albicans [8]): inactive; Activity (Aspergillus fumigatus): inactive; IC50 (Cryptococcus neoformans): 15 µg/mL (≈ 26.2 µM); MFC (Cryptococcus neoformans): 20 µg/mL (≈ 34.9 µM); MIC (Cryptococcus neoformans): 20 µg/mL (≈ 34.9 µM)
COc1cc(NC(C)CCCNC(=O)CC[C@H](NC(=O)[C@@H](N)CCCN)C(=O)O)c2nc(C(C)(C)C)ccc2c1 (some centres not stated)	inactive	inactive	< 3.00	Not Active	inactive	inactive	Not Active	inactive	Not Active	inactive	Non-toxic	Activity (Candida albicans [7]): inactive; Activity (Candida albicans [8]): inactive; Activity (Aspergillus fumigatus): inactive; IC50 (Cryptococcus neoformans): 15 µg/mL (≈ 26.8 µM); MFC (Cryptococcus neoformans): 20 µg/mL (≈ 35.8 µM); MIC (Cryptococcus neoformans): 20 µg/mL (≈ 35.8 µM)
COc1cc(NC(C)CCCNC(=O)CC[C@@H](NC(=O)[C@H](N)CCCN)C(=O)O)c2nc(C(C)(C)C)ccc2c1 (some centres not stated)	inactive	inactive	< 3.00	Not Active	inactive	inactive	Not Active	inactive	Not Active	inactive	Non-toxic	
COc1cc(NC(C)CCCNC(=O)[C@@H](CCCCN)NC(=O)[C@H](N)CCCCN)c2ncccc2c1 (some centres not stated)	inactive	inactive	3.51	Not Active	inactive	inactive	Not Active	inactive			Non-toxic	Activity (Candida albicans [7]): inactive; Activity (Candida albicans [8]): inactive; Activity (Aspergillus fumigatus): inactive; IC50 (Cryptococcus neoformans): 3.5 µg/mL (≈ 6.79 µM); MFC (Cryptococcus neoformans): 5 µg/mL (≈ 9.7 µM); MIC (Cryptococcus neoformans): 5 µg/mL (≈ 9.7 µM); IC90 (Leishmania donovani; Leishmania donovani): 7 µg/mL (≈ 13.6 µM); IC50 (Leishmania donovani; [10]): 3.5 µg/mL (≈ 6.79 µM)
COc1cc(NC(C)CCCNC(=O)NCCCC[C@H](N)C(=O)O)c2ncccc2c1 (some centres not stated)	inactive	inactive	< 3.00	Not Active	inactive	inactive	Not Active	inactive	Not Active	inactive	Non-toxic	
COc1cc(NC(C)CCCNC(=O)C[C@@H](NC(=O)[C@H](N)CCCN)C(=O)O)c2ncccc2c1 (some centres not stated)	inactive	inactive	< 3.00	Not Active	inactive	inactive	Not Active	inactive	Not Active	inactive	Non-toxic	Activity (Candida albicans [7]): inactive; Activity (Candida albicans [8]): inactive; Activity (Aspergillus fumigatus): inactive; IC50 (Cryptococcus neoformans): 7 µg/mL (≈ 14.3 µM); MFC (Cryptococcus neoformans): 10 µg/mL (≈ 20.5 µM); MIC (Cryptococcus neoformans): 10 µg/mL (≈ 20.5 µM)
COc1cc(NC(C)CCCN)c2ncccc2c1 (configuration not stated) [PRIMAQUINE]			< 3.00							inactive	Non-toxic	
N=C(N)c1ccc(OCCCCCOc2ccc(C(=N)N)cc2)cc1 [PENTAMIDINE]												IC90 (Leishmania donovani; Leishmania donovani): 3.8 µg/mL (≈ 11.2 µM)
COc1cc(NC(C)CCCNC(=O)CC[C@@H](NC(=O)[C@H](N)CCCN)C(=O)O)c2ncccc2c1 (some centres not stated)	inactive	inactive	< 3.00	Not Active	inactive	inactive	Not Active	inactive	Not Active	inactive	Non-toxic	
COc1cc(NC(C)CCCNC(=O)NCCC[C@@H](N)C(=O)O)c2ncccc2c1 (some centres not stated)	inactive	inactive	< 3.00	Not Active	inactive	inactive	Not Active	inactive	Not Active	inactive	Non-toxic	
COc1cc(NC(C)CCCNC(=O)CC[C@@H](NC(=O)[C@H](N)CCCNC(=N)N)C(=O)O)c2ncccc2c1 (some centres not stated)	inactive	inactive	< 3.00	Not Active	inactive	inactive	Not Active	inactive	Not Active	inactive	Non-toxic	
COc1cc(NC(C)CCCNC(=O)C[C@H](NC(=O)[C@@H](N)CCCN)C(=O)O)c2ncccc2c1 (some centres not stated)	inactive	inactive			inactive	inactive		inactive				
COc1cc(NC(C)CCCNC(=O)NCCCC[C@H](N)C(=O)O)c2nc(C(C)(C)C)ccc2c1 (some centres not stated)	inactive	inactive	< 3.00	Not Active	inactive	inactive	Not Active	inactive	Not Active	inactive	Non-toxic	
